A selection: hits, their analogues and other compounds. The true share with any hit is near 3.9%.
TAAR1 agonist: human TAAR1 agonism | Q96RJ0 | CHO RD-HGA16 TAAR1, Fluo-8 calcium fluorescence; vehicle wells 0%, saturating PEA agonist 100% | activation, % at 3 µM | 360,000 compounds, 0.99% hits;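 active = activation above the mean activation of all test compounds in the run plus 3 SD, cut at about 38% in these data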
Target sequence (Q96RJ0 whole entry, looked up): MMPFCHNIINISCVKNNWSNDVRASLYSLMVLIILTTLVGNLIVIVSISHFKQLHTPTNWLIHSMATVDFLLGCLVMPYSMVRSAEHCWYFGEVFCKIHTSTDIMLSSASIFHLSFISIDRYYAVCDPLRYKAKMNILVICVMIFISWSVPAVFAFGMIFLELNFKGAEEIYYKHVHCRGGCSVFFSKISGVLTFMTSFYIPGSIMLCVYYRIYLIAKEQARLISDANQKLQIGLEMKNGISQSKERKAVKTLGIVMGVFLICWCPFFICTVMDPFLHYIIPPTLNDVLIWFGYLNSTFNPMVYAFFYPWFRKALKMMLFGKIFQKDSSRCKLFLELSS
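Test system: RD-HGA16 (CHO) cells co-expressing Gα16 and hTAAR1 | Doses: Single dose, 3 µM | Schedule: 17-24 h seeding, 75 min 37 °C dye, 30 min RT | Evaluation: % activation from peak over basal fluorescence ratio, DMSO-to-PEA scaled | Technique: Kinetic Fluo-8 calcium fluorescence | Benchmarks: Low control DMSO, high control PEA (EC100)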
CRFR2-BP ag: CRF-BP/CRF-R2 complex agonism; HEK293 CRF-R2/CRF-BP, calcium dye fluorescence (FLIPR); percent of saturating CRF peptide response; activation, % at 13.2 µM; 350,000 compounds, 0.46% hits; AID 588473;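 active = activation of at least 50%, plus an integration ratio under a set limit after plate pattern correction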;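 also: plate controls were neutral control wells without compound for no effect and CRF at EC100 for full effect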
TAAR1 antag: antagonists of human TAAR1. Q96RJ0. CHO RD-HGA16 TAAR1, Fluo-8 calcium fluorescence, antagonist. inhibition, % at 3 µM. 360,000 compounds, 1.5% hits. AID 624466;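 active = inhibition above a per-plate cutoff, the mean inhibition of test compounds on that plate plus 3 SD, cut at about 49% in these data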;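 also: 0% = DMSO plus EC80 beta-PEA response and 100% = DMSO alone without agonist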
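Assay system: RD-HGA16 CHO cells with stable hTAAR1 and Gα16 / Reagent: EC80 β-phenethylamine stimulus / Doses: 3 µM, single point / Timing: dye loading 75 min at 37 °C, then 30 min room temperature / Measured by: Fluo-8 intracellular calcium dye fluorescence, real-time kinetic reads / Controls: vehicle wells and EC80 agonist wells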
TMEM16A inh: mouse TMEM16A channel inhibition, primary screen; 310,000 compounds, 1.2% hits; AID 588511; Q8BHY3; normalized B-score (activity score, 25-100; higher = stronger inhibition) at 10 µM; HEK293 TMEM16A/YFP iodide influx fluorescence, ionomycin;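 active = ratio plate-corrected score three or more library SD toward inhibition, starting fluorescence score within five deviations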;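 also: score derived from kinetic fluorescence span divided by baseline fluorescence per well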
ANO1 activ: mouse TMEM16A channel activation, primary screen | Q8BHY3 | HEK293 TMEM16A/YFP-H148Q/I152L, iodide quench fluorescence; active compounds read low | B-score at 10 µM | 340,000 compounds, 0.3% hits | AID 623877;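 active = fluorescence-ratio B-score plate-corrected deviation score at least 3 library SD below zero, with starting fluorescence score within 5 deviations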;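 also: channel opened by trigger with iodide after compound preincubation; score built on the fluorescence ratio of max minus min over baseline; more negative score means more quench and so TMEM16A activation or potentiation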
CRFR2-BP antag: blocks CRF-induced signaling of the CRF-BP/CRF-R2 complex; 350,000 compounds, 0.59% hits; AID 588475; inhibition, % at 11.8 µM; HEK293 CRF-R2/CRF-BP, CRF-induced calcium fluorescence;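 active = inhibition of the ligand-induced calcium signal above about 50% at the single tested concentration, limit read from the data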
* marks the source's active call; other numbers are inactive results; i = inactive; / = no result given.

SMILES	TAAR1 agonist	CRFR2-BP ag	TAAR1 antag	TMEM16A inh	ANO1 activ	CRFR2-BP antag
O=C1/C(=C/c2ccc(O)c(O)c2)SC(=S)N1Nc1ccccc1	/	35	/	/	i	-102
COc1ccc(-n2c(O)c(/C=N/NS(=O)(=O)c3ccc(C)c([N+](=O)[O-])c3)c3ccccc3c2=O)cc1OC	42*	12	38	i	i	-39
CCc1cccc(OCC(=O)Nc2cc(S(=O)(=O)N3CCOCC3)ccc2N2CCCC2)c1	-1	0	1	i	i	6
O=C(O)c1nn(Cc2nc3ccccc3o2)c(=O)c2ccccc12	0	0	1	i	-4.8*	-25
COc1ccc(C(=O)/C=C/C(=O)N(CC(=O)NC2CCCCC2)Cc2ccccc2)c(O)c1	41*	35	66*	/	i	27
O=C(O)c1cccc(N2C(=O)c3cccc(Oc4ccc(Cl)cc4)c3C2=O)c1	0	2	-14	i	i	19
O=c1c(Cl)c2oc3ccccc3nc-2c2ccccc12	/	207*	/	i	i	-309
CCOc1ccc(C(=O)CCC(=O)N(CC)CC(=O)Nc2c(F)cccc2F)cc1	2	0	-25	i	i	2
CC(C)CC(c1nnnn1Cc1cccs1)N1CCN(c2nc3ccccc3s2)CC1 (stereo not given)	5	0	6	i	-8.3*	0
Cc1ccc(N(CC(=O)NC2CCCCC2)C(=O)CNC(=O)c2ccco2)cc1C	-2	0	-9	i	i	5
O=C(O)c1ccc(S(=O)(=O)N2CCc3ccccc3C2)cc1	15	-1	-9	i	i	-9
CCOc1ccccc1N1CCN(c2nc(N)c(C#N)c(CC#N)c2C#N)CC1	19	2	50*	i	i	-22
O=c1c2ccccc2sn1-c1ccccc1F	24	12	13	/	/	9
O=C(Cn1nnc(-c2ccccc2)n1)Nc1ccc2c(c1)OCO2	42*	0	21	i	i	-4
COc1ccc(C2Oc3ccccc3C3=C2C(c2cccs2)n2ncnc2N3)cc1 (stereo not given)	-2	6	2	i	i	-21
O=C1C(Cl)=C(Nc2ccc3cn[nH]c3c2)C(=O)c2ccccc21	-4	-4	62*	i	i	95*
CC(=O)NC(C)(c1ccccc1)c1nc(-c2cccc3cccnc23)cs1 (stereo not given)	2	/	1	/	/	/
COc1ccc(NS(=O)(=O)c2cccc(C(=O)OCC(=O)N3CCN(c4ccc(OC)cc4)CC3)c2)cc1	5	-2	17	i	i	12
CCn1nc(NS(=O)(=O)c2ccccc2[N+](=O)[O-])c2cc3cccc(C)c3nc21	-5	0	-22	i	i	9
Oc1ccc(C[C@@H]2CNCCN2CCCCC2CCCCC2)cc1	43*	-1	3	i	i	-2
C(=N\Nc1nn[nH]n1)/c1ccccc1	2	-1	-5	i	i	12
CCOc1cc(/C=C2\CCCc3c2nc2ccccc2c3C(=O)O)ccc1OC	59*	201*	15	i	i	-182
CCN1CCN(C(=O)c2cc(-c3ccco3)nc3ccccc23)CC1	5	3	8	/	i	-1
NC(=O)COC(=O)c1cccc(S(=O)(=O)N2CCCCC2)c1	1	5	-5	i	i	86*
Cc1ccc(CC2(C)C(=O)Nc3c(Cl)cccc32)cc1 (stereo not given)	-3	/	5	/	/	/
SMILES	TAAR1 agonist	CRFR2-BP ag	TAAR1 antag	TMEM16A inh	ANO1 activ	CRFR2-BP antag
O=C(CN1C(=O)NC2(CCOc3ccccc32)C1=O)NCCc1ccccc1 (stereo not given)	11	0	-1	/	i	-16
O=C(CCC(C(=O)c1ccccc1)c1ccccc1)c1ccccc1 (stereo not given)	6	5	36	/	/	-13
COc1ccc(NC(=O)c2ccc(NC(=O)c3ccncc3)cc2)cc1	2	6	9	i	i	-4
Cc1ccc(S(=O)(=O)/N=C2\C=C(Nc3cccc(C(=O)O)c3)C(=O)c3ccccc32)c(C)c1	1	-1	0	i	i	66*
O=[N+]([O-])c1cccnc1Sc1ccc(Cl)cc1	-2	-3	13	i	i	61*
COc1ccc(C(C(=O)NC2CCCC2)N(C(=O)c2ccoc2C)c2cc(C)cc(C)c2)cc1 (stereo not given)	6	0	8	i	i	83*
Cc1ccccc1-c1cc(C(=O)NCc2cccc(C(F)(F)F)c2)n(CC2CC(c3cccnc3)=NO2)n1 (stereo not given)	13	1	55*	/	i	19
COc1ccccc1N(CC(=O)NCCSCc1ccccc1)S(=O)(=O)c1ccc(C)cc1	-1	2	47	25*	i	9
CCCCNCCCOc1cccc(Cl)c1Cl	38*	0	-13	i	i	-6
CCCCN1C(=S)NC[C@@H]1Cc1ccccc1	6	-2	-7	i	i	-17
CCCOc1ccc(-c2c(C(=O)N/N=C(\C)c3ccncc3)nnn2-c2nonc2N)cc1	11	0	-5	i	i	-7
CC(C)CCN1CCN(C2CSCCSC2)CC1CCO (stereo not given)	4	1	-13	i	i	5
Cc1cc(C(F)(F)F)n(-c2nc(C(=O)N/N=C/c3ccc(F)cc3)cs2)n1	4	-2	27	i	i	71*
CCOc1cc(/C=N/NC(=O)c2ccccc2OCc2ccc(F)cc2)ccc1O	11	-1	47	/	i	56*
C[C@H](CCC(=O)O)[C@H]1CC[C@H]2[C@@H]3CC[C@@H]4C[C@H](O)CC[C@]4(C)[C@H]3C[C@H](O)[C@]12C	4	0	-9	i	i	14
Cc1ccc(S(=O)(=O)Cc2ccc(C(=O)N3CCN(Cc4ccccc4)CC3)o2)cc1	1	/	-7	i	i	/
CC(=O)c1cccc(NC(=O)COC(=O)C2CCCN2C(=O)c2cccs2)c1 (stereo not given)	4	-2	30	/	i	0
COc1ccc(Cc2nnc(NC(=O)c3cc(OC)c(OC)c(OC)c3)s2)cc1	10	0	-6	i	i	-43
O=C(O)c1ccccc1-c1ccc(/C=c2\sc3nc4cc(Br)cnc4n3c2=O)o1	/	157*	/	i	i	-156
CCOc1ccccc1CNC(=O)c1ccc2c(c1)N(CC)CCS2	-3	-2	7	i	i	11
COc1ccc(NC(=S)NC(NC(=O)c2cccc3ccccc23)C(Cl)(Cl)Cl)c([N+](=O)[O-])c1 (stereo not given)	7	-1	5	i	-7.4*	-10

Source: PubChem (several laboratories)
